Experimental data as given in ChEMBL document CHEMBL4680226, “Design, synthesis, and evaluation of N-phenyl-4-(2-phenylsulfonamido)-benzamides as microtubule-targeting agents in drug-resistant cancer cells, displaying HDAC inhibitory response” (Eur J Med Chem, 2020).
pIC50: −log10 of the molar value. Active and inactive are the calls of the source. The calls are words filed in the database; no cut-off is given here.

How the values were obtained:
[1] = test system: KB; assay: Antiproliferative activity against human KB cells incubated for 48 hrs by SRB assay; assay type: functional
In short: (§1)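 KB parental and resistant sublines kept in RPMI 1640 with 5% FBS at 37 °C, 5% CO2. Cells plated, left overnight, then given graded compound concentrations for 48 h. A time-zero plate was fixed with 10% TCA at dosing. Cells were stained with 0.4% SRB in 1% acetic acid, unbound dye washed off, bound dye dissolved in 10 mM Tris base, and absorbance read at 515 nm.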

[2] = Antiproliferative activity against human KB-VIN cells incubated for 48 hrs by SRB assay; assay type: functional; conditions: KBVIN; in short: as §1
[3] = Antiproliferative activity against human KB7D cells incubated for 48 hrs by SRB assay; assay type: functional; in short: as §1
[4] = test system: KB7D; assay: Induction of apoptosis in human KB7D cells assessed as increase in activated gammaH2AX expression at 5 uM measured after 24 hrs by Western blot analysis; assay type: functional, cell-based
In short: (§2)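 Resistant KB cells attached overnight, then drug-treated at the stated concentrations and times (24 h or 48 h). Lysates were immunoblotted for cleaved PARP, caspase-3, -8 and -9, and γH2AX, with anti-mouse or anti-rabbit IgG secondaries.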

[5] = molecular target: Histone deacetylase 1 (Homo sapiens, UniProt Q13547); assay: Inhibition of recombinant human full-length C-terminal FLAG-His tagged HDAC1 (1 to 482 residues) expressed in Sf21 insect cells using RHK-K(Ac)-AMC as substrate measured after 60 mins by fluorescence assay
[6] = molecular target: Histone deacetylase 2 (Homo sapiens, UniProt Q92769); assay: Inhibition of recombinant human C-terminal GST-tagged HDAC2 (1 to 488 residues) expressed in baculovirus infected insect cells using RHKKAc-AMC as substrate measured after 60 mins by fluorescence assay
[7] = molecular target: Histone deacetylase 3/Nuclear receptor corepressor 2 (HDAC3/NCoR2) (Homo sapiens, UniProt O15379); assay: Inhibition of human recombinant HDAC3/NCOR2 using RHKKAc-AMC as substrate measured after 60 mins by fluorescence assay; assay type: protein-complex assay
[8] = molecular target: T1, Histone deacetylase 8 (Homo sapiens, UniProt Q9BY41); assay: Inhibition of human recombinant HDAC8 using RHKAcKAc-AMC as substrate measured after 60 mins by fluorescence assay
T1 sequence (Q9BY41 whole entry): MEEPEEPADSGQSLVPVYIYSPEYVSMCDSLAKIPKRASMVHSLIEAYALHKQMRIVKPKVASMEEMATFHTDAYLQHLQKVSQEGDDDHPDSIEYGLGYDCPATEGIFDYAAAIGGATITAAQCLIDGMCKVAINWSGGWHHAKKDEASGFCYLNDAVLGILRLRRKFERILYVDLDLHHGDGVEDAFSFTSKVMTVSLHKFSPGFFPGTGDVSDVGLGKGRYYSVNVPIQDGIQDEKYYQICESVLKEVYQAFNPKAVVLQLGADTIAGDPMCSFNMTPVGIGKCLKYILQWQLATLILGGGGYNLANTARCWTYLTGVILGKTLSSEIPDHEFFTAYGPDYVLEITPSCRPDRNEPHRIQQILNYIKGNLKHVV

[9] = test system: KB-VIN; assay: Induction of apoptosis in human KB-VIN cells assessed as increase in cleaved PARP expression at 0.01 to 0.5 uM by Western blot analysis; assay type: functional, cell-based; conditions: dose 0.01-0.5 µM; in short: as §2
[10] = test system: KB-VIN; assay: Induction of apoptosis in human KB-VIN cells assessed as increase in cleaved caspase-8 expression at 0.01 to 0.5 uM by Western blot analysis; assay type: functional, cell-based; conditions: dose 0.01-0.5 µM; in short: as §2
[11] = test system: KB-VIN; assay: Induction of apoptosis in human KB-VIN cells assessed as increase in cleaved caspase-3 expression at 0.01 to 0.5 uM by Western blot analysis; assay type: functional, cell-based; conditions: dose 0.01-0.5 µM; in short: as §2
[12] = test system: KB-VIN; assay: Induction of apoptosis in human KB-VIN cells assessed as increase in cleaved caspase-9 expression at 0.01 to 0.5 uM by Western blot analysis; assay type: functional, cell-based; conditions: dose 0.01-0.5 µM; in short: as §2

Chain of Histone deacetylase 3/Nuclear receptor corepressor 2 (HDAC3/NCoR2) (O15379 whole entry): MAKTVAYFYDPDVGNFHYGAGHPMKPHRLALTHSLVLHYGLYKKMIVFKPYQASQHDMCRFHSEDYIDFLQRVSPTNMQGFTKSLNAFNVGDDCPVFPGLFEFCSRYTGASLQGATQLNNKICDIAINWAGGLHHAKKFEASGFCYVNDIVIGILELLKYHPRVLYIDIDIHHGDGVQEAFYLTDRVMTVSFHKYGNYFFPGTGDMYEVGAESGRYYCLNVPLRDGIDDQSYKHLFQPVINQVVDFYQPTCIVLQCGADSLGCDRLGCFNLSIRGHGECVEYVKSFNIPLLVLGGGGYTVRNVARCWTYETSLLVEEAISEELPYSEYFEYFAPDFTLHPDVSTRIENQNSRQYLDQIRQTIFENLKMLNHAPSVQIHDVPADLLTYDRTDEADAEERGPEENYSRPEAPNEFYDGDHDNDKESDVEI
Chain of Histone deacetylase 3/Nuclear receptor corepressor 2 (HDAC3/NCoR2) (Q9Y618 whole entry, further chain): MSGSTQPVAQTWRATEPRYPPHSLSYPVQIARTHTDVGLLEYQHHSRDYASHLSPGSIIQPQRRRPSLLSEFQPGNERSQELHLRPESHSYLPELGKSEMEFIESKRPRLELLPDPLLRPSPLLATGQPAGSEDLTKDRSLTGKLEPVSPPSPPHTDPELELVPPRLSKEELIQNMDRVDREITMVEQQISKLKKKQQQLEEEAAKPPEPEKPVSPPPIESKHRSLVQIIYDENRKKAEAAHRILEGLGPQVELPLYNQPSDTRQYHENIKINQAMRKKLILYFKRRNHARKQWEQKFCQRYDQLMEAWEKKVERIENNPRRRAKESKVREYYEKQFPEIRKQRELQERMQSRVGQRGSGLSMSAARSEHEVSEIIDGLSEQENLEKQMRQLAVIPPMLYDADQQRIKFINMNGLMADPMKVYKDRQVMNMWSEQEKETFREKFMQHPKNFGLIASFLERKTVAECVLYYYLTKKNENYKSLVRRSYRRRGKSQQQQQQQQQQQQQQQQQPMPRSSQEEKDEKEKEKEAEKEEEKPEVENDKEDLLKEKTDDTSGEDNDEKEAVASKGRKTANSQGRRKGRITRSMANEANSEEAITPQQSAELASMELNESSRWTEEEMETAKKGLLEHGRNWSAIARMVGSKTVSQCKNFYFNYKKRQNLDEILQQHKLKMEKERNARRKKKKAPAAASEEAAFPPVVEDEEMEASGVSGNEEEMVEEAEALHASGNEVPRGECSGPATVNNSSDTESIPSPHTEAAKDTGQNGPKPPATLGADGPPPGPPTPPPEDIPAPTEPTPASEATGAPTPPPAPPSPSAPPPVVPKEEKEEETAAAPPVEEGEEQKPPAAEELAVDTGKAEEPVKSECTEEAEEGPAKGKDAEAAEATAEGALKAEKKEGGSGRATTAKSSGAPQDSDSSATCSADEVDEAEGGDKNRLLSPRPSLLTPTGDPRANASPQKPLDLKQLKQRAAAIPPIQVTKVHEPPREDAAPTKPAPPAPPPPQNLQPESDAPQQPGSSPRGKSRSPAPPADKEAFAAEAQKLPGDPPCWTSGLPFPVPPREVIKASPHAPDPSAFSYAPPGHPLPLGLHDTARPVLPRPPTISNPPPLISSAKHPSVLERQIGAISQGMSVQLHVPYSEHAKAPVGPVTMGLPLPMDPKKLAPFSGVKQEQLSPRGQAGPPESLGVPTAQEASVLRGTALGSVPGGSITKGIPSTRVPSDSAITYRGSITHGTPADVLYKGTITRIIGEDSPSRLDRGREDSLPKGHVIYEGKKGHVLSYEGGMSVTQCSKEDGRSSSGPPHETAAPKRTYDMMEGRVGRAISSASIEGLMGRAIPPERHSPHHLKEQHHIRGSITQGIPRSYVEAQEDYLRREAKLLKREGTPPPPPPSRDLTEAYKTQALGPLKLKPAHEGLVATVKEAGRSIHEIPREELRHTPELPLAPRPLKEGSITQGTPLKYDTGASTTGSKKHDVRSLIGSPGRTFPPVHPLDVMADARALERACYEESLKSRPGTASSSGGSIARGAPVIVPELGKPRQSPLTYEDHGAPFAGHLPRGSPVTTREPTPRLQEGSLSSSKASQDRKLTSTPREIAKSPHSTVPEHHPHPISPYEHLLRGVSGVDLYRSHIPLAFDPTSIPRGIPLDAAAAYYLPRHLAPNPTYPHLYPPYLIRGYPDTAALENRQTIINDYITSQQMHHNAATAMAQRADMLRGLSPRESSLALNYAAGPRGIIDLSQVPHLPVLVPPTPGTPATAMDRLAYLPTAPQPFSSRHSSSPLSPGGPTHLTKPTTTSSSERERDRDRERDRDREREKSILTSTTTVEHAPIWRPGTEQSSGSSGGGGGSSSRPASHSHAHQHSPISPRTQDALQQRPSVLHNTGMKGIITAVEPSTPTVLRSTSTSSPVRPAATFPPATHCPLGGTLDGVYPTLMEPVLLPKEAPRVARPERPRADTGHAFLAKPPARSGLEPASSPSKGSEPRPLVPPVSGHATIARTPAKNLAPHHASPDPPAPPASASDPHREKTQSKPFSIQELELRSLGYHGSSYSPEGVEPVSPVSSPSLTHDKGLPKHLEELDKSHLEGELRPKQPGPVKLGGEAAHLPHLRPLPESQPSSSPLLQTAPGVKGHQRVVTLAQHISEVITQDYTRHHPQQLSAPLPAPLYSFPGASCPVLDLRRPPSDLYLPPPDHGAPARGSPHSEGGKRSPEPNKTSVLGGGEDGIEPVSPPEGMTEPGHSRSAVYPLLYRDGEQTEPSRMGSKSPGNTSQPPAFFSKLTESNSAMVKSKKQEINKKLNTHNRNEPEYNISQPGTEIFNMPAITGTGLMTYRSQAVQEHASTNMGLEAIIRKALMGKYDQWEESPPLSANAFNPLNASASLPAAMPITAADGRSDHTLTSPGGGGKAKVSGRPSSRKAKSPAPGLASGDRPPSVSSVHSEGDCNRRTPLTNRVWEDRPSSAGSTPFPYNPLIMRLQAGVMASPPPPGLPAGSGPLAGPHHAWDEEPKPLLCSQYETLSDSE
Chain of Histone deacetylase 2 (Q92769 whole entry, the tested form may be a part): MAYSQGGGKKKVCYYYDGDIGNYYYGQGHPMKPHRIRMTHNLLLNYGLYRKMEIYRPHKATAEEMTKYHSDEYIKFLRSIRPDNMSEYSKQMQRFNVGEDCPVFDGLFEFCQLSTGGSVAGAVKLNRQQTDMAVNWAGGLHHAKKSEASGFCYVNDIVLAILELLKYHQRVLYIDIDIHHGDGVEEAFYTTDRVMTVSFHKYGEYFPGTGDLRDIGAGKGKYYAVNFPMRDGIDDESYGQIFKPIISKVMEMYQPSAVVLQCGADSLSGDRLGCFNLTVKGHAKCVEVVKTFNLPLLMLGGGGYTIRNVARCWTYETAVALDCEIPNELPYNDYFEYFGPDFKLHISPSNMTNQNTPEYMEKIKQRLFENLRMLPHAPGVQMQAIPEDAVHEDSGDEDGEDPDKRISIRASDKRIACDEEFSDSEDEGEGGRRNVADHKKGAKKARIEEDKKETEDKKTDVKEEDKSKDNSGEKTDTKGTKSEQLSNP
Chain of Histone deacetylase 1 (Q13547 whole entry, the tested form may be a part): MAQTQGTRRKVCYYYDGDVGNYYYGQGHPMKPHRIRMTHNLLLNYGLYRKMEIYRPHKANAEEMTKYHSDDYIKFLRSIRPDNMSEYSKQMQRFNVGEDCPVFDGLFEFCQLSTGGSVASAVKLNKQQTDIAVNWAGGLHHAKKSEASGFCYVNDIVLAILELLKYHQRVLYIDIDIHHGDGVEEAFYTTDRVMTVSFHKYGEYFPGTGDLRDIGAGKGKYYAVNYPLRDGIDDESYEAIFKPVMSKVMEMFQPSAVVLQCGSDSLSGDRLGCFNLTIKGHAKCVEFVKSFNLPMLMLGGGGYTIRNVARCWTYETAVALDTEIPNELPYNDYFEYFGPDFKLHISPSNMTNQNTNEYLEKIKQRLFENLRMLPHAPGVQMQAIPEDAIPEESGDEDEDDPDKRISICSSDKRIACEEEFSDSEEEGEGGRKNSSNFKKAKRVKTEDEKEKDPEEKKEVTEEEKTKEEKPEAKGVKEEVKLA

COc1ccc(S(=O)(=O)Nc2ccccc2/C=C/c2ccc(C(=O)Nc3ccccc3N)cc2)cc1
GI50 [1]: 660 nM

COc1ccc(S(=O)(=O)Nc2cccc(CCc3ccc(C(=O)Nc4ccccc4N)cc3)c2)cc1
GI50 [1]: 678 nM

COc1ccc(S(=O)(=O)Nc2ccccc2CCc2ccc(C(=O)Nc3ccccc3O)cc2)cc1
GI50 [1]: 472 nM

COc1ccc(S(=O)(=O)Nc2ccccc2CCc2ccc(C(=O)Nc3cccc(N)c3)cc2)cc1
GI50 [1]: 697 nM

Nc1ccccc1NC(=O)c1ccc(CCc2ccccc2NS(=O)(=O)c2ccc(F)cc2)cc1
GI50 [1]: 884 nM

Nc1ccccc1NC(=O)c1ccc(CNC(=O)OCc2cccnc2)cc1 [ENTINOSTAT]
GI50 [1]: 6630 nM | GI50 [2]: 7710 nM | GI50 [3]: 5680 nM | Activity [4]: Active

COc1cccc(S(=O)(=O)Nc2ccccc2CCc2ccc(C(=O)Nc3ccccc3N)cc2)c1
GI50 [1]: 462 nM

COc1ccc(S(=O)(=O)Nc2ccccc2CCc2ccc(C(=O)Nc3ccccc3N)cc2)cc1
GI50 [1]: 23 nM | GI50 [2]: 31 nM | GI50 [3]: 22 nM | pIC50 [5]: 5.92 | pIC50 [6]: < 5.00 | pIC50 [7]: 5.59 | pIC50 [8]: < 5.00 | Activity [9]: Active | Activity [10]: Active | Activity [11]: Active | Activity [12]: Active

COc1ccc(S(=O)(=O)Nc2ccccc2CCc2ccc(C(=O)NO)cc2)cc1
GI50 [1]: > 10000 nM

COc1ccc(S(=O)(=O)Nc2ccccc2OCc2ccc(C(=O)Nc3ccccc3N)cc2)cc1
GI50 [1]: 60 nM | GI50 [2]: 42 nM | GI50 [3]: 62 nM | pIC50 [5]: 5.26 | pIC50 [6]: 5.31 | pIC50 [7]: 5.10 | pIC50 [8]: < 5.00

COc1ccc(S(=O)(=O)Nc2ccccc2-c2ccc(C(=O)Nc3ccccc3N)cc2)cc1
GI50 [1]: 442 nM

Nc1ccccc1NC(=O)c1ccc(CCc2ccccc2NS(=O)(=O)c2ccc(Cl)cc2)cc1
GI50 [1]: 448 nM
